Source: ChEMBL document CHEMBL1151801, “Synthesis of new indeno[1,2-e]pyrimido[4,5-b][1,4]diazepine-5,11-diones as potential antitumor agents” (2008)

Key:
Assay type in all cases: functional
A498 = experiment: Antitumor activity against human A498 cells after 48 hrs by SRB assay; details: A498, 48 h
In short: (§1)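 NCI in vitro human tumor cell line screen. Cells were exposed continuously to compound for 48 h at five concentration levels (100, 10, 1.0, 0.1 and 0.01). Growth was estimated by sulforhodamine B protein staining. GI50 is the concentration giving a 50% reduction in net protein increase relative to control cells over the incubation.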

SK-OV-3 = experiment: Antitumor activity against human SKOV3 cells after 48 hrs by SRB assay; details: SK-OV-3, 48 h; in short: as §1
U-251 = experiment: Antitumor activity against human U251 cells after 48 hrs by SRB assay; details: U-251, 48 h; for CC50: read-out: LC50 (the source's name)
In short: (§2)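 NCI in vitro human tumor cell line screen. Continuous 48 h drug exposure at five concentrations (100, 10, 1.0, 0.1 and 0.01 µM). Cell growth estimated by sulforhodamine B protein staining. GI50 defined as the concentration giving 50% reduction in net protein increase versus control cells over the incubation.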

KM12 = experiment: Antitumor activity against human KM12 cells after 48 hrs by SRB assay; details: KM12, 48 h; for CC50: read-out: LC50 (the source's name); in short: as §1
NCI-H460 = experiment: Antitumor activity against human NCI-H460 cells after 48 hrs by SRB assay; details: NCI-H460, 48 h; for CC50: read-out: LC50 (the source's name); in short: as §1
HOP-92 = experiment: Antitumor activity against human HOP92 cells after 48 hrs by SRB assay; details: HOP-92, 48 h; in short: as §1
EKVX = experiment: Antitumor activity against human EKVX cells after 48 hrs by SRB assay; details: for CC50: read-out: LC50 (the source's name); in short: as §1
[1] = Antitumor activity against human […] cells after 48 hrs by SRB assay; in short: as §1
T47D = experiment: Antitumor activity against human T47D cells after 48 hrs by SRB assay; details: for CC50: read-out: LC50 (the source's name); in short: as §2
RXF 393 = experiment: Antitumor activity against human […] cells after 48 hrs by SRB assay; details: RXF 393, 48 h; in short: as §1
OVCAR-5 = experiment: Antitumor activity against human OVCAR5 cells after 48 hrs by SRB assay; details: OVCAR-5, 48 h; in short: as §1
UACC-62 = experiment: Antitumor activity against human UACC62 cells after 48 hrs by SRB assay; details: UACC-62, 48 h; in short: as §2
SK-MEL-5 = experiment: Antitumor activity against human SK-MEL-5 cells after 48 hrs by SRB assay; details: SK-MEL-5, 48 h; in short: as §1
SK-MEL-28 = experiment: Antitumor activity against human SK-MEL-28 cells after 48 hrs by SRB assay; details: SK-MEL-28, 48 h; in short: as §1
M14 = experiment: Antitumor activity against human M14 cells after 48 hrs by SRB assay; details: M14, 48 h; in short: as §1
Malme-3M = experiment: Antitumor activity against human MALME-3M cells after 48 hrs by SRB assay; in short: as §1
LOX IMVI = experiment: Antitumor activity against human LOXIMVI cells after 48 hrs by SRB assay; in short: as §1
SNB-19 = experiment: Antitumor activity against human SNB19 cells after 48 hrs by SRB assay; details: SNB-19, 48 h; in short: as §1
TK-10 = experiment: Antitumor activity against human TK10 cells after 48 hrs by SRB assay; details: TK-10, 48 h; in short: as §2
[2] = read-out: LC50 (the source's name)

With `CSc1nc2c(c(=O)[nH]1)NC1=C(C(=O)c3ccccc31)C(c1ccccc1)N2` (stereo unspecified) the GI50 (A498) was 2 µM, the LC50 (A498) was over 100 µM and the GI50 (SK-OV-3) was 7.65 µM. For the same compound, the LC50 (concentration killing 50% of cells) (SK-OV-3) was over 100 µM, the GI50 (U-251) was 3.52 µM and the CC50 (U-251) was over 100 µM. For the same compound, the GI50 (KM12) was 2.27 µM, the CC50 (KM12) was over 100 µM and the GI50 (NCI-H460) was 3.16 µM. For the same compound, the CC50 (NCI-H460) was over 100 µM, the GI50 (HOP-92) was 12 µM and the LC50 (HOP-92) was over 100 µM. For the same compound, the GI50 (EKVX) was 12.8 µM, the CC50 (EKVX) was over 100 µM and the GI50 [1] was 3.01 µM. It also gave an LC50 [1] of over 100 µM, a GI50 (T47D) of 4.61 µM and a CC50 (T47D) of over 100 µM.
For `CSc1nc2c(c(=O)[nH]1)NC1=C(C(=O)c3ccccc31)C(c1ccc(F)cc1)N2` (stereo unspecified), the GI50 (RXF 393) was 14.5 µM, the CC50 (RXF 393; [2]) was 92.8 µM and the GI50 (A498) was 4.88 µM. The LC50 (A498) was 57.7 µM, the GI50 (SK-OV-3) was 14.1 µM and the LC50 (concentration killing 50% of cells) (SK-OV-3) was over 100 µM. It also gave a GI50 (OVCAR-5) of 17.7 µM, a CC50 (OVCAR-5; [2]) of 95.6 µM and a GI50 (UACC-62) of 3.04 µM. It also gave a CC50 (UACC-62; [2]) of over 100 µM, a GI50 (SK-MEL-5) of 6.13 µM and a CC50 (SK-MEL-5; [2]) of over 100 µM. For the same compound, the GI50 (SK-MEL-28) was 9.03 µM, the CC50 (SK-MEL-28; [2]) was over 100 µM and the GI50 (M14) was 6.29 µM. For the same compound, the CC50 (M14; [2]) was over 100 µM, the GI50 (Malme-3M) was 19.6 µM and the CC50 (Malme-3M; [2]) was over 100 µM. It also gave a GI50 (LOX IMVI) of 8.78 µM, a CC50 (LOX IMVI; [2]) of 95.2 µM and a GI50 (U-251) of 5.43 µM. It also gave a CC50 (U-251) of 48.6 µM, a GI50 (SNB-19) of 15.9 µM and a CC50 (SNB-19; [2]) of over 100 µM. It also gave a GI50 (KM12) of 3.77 µM, a CC50 (KM12) of 39.5 µM and a GI50 (NCI-H460) of 5.1 µM. It also gave a CC50 (NCI-H460) of over 100 µM, a GI50 (HOP-92) of 9.52 µM and an LC50 (HOP-92) of over 100 µM. For the same compound, the GI50 (EKVX) was 18.2 µM, the CC50 (EKVX) was over 100 µM and the GI50 [1] was 4.2 µM. For the same compound, the LC50 [1] was over 100 µM, the GI50 (TK-10) was 12.9 µM and the CC50 (TK-10; [2]) was over 100 µM. The GI50 (T47D) was 14.2 µM and the CC50 (T47D) was over 100 µM.
